Screening data from PubChem.
Compounds with a hit are over-represented: about 1.4% of the library has one in this group of screens.
H9c2 protect = protects H9c2 cardiomyocytes from peroxide injury. H2O2 injury protection, ATPLite, 2 h. protection from H2O2 cell death, % at 20 µM. 360,000 compounds, 0.63% hits;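 active = compounds giving at least 50% protection of heart cells from peroxide-induced death in the single-dose screen, raw or plate-pattern-corrected value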;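 note: 0% = DMSO wells with peroxide and 100% = DMSO wells without peroxide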
MT1-MMP act inh = blocks activation of human MT1-MMP; P50281; HT1080 RFP-PRO-GFP cells, GFP/RFP ratio fluorescence, overnight; percent of plate control window, DMSO zero; GFP/RFP ratio change, % at 20 µM; 360,000 compounds, 0.061% hits;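 active = GFP/RFP ratio change of at least 30% with cell ATP level not reduced by more than half and red fluorescence within 50% of control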
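Read-out: GFP/RFP fluorescence ratio; Test system: RFP-PRO-GFP reporter HT1080 cells; Compound dosing: single-point 20 µM compound, 1% DMSO; Times: overnight compound exposure at 37 °C.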
Tn7 DDE FP = inhibitors of Tn7 peptide binding to human fibrin DD(E); inhibition, % at 8.3 µM; 370,000 compounds, 0.13% hits; FP displacement of FITC-Tn7 peptide from fibrin DD(E); 0% = median of compound wells per plate; P02675; AID 720508;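 active = inhibition above the mean of compounds falling within the control limits plus 3 SD of them, cut at about 14% in these data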;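 note: 0% = plate median of compound wells and 100% = 10 µM Aha-Tn7 peptide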
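System: human fibrin DD(E); quantity: Fibrin-DD(E) at 2 µM final; also added: fluorescent Tn7 probe at 0.1 µM; compound dosing: single nominal test concentration of 8.3 µM per compound; schedule: 10 min preincubation, 3 h with tracer, room temperature; detection: fluorescence polarization of the labelled Tn7 tracer; repeats: one replicate per compound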
DAGLB inhibitor = diacylglycerol lipase beta (human) inhibition | inhibition, % at 5.17 µM | Q8NCG7 | 340,000 compounds, 0.059% hits | HEK293T DAGLB membrane lysate, EnzChek fluorogenic substrate; in the data active = inhibition above about 34%;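 note: 0% = enzyme with vehicle and 100% = wells lacking enzyme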
TAG inh = triacylglycerol accumulation inhibition. inhibition, % at 12.5 µM. H9c2 cells, Nile Red lipid (TAG) fluorescence; cells loaded with 200 µM oleic acid. 230,000 compounds, 0.66% hits. AID 651582;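 active = pattern-corrected inhibition of lipid staining of at least 50% with the nuclear-stain viability signal not falling by more than 50%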;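 note: 0% = DMSO wells and 100% = triacsin C control wells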
DDE Tn6 FP inh = disrupts Tn6 cyclic peptide binding to fibrin D-Dimer-E complex | Fibrin DD(E) TRITC-Tn6 fluorescence polarization displacement | 370,000 compounds, 0.21% hits | AID 720509 | inhibition, % at 8.3 µM;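 active = inhibition above a per-campaign cutoff: mean of compounds within control limits plus 3 SD, cut at about 15% in these data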;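 note: 0% = median of all compound wells on the plate and 100% = blocking peptide control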
Tn7 DDE conf = DD(E)-Tn7 binding inhibition, FP confirmation; FP displacement of TRITC-Tn7 peptide from DD(E); 0% set at plate's compound-well median; 460 compounds, 5% hits; shares compounds with Tn7 DDE FP; AID 720628; inhibition, % at 8.3 µM;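 active = inhibition above the campaign cutoff, the mean of compounds within control limits plus 3 SD, cut at about 14% in these data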;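 note: 100% = median FP of high control wells holding Aha-Tn7 inhibitor peptide; displacers lower polarization since freed probe rises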
DDE Tn7 FP ctr = counter-screen hit for Tn7 peptide-fibrin DD(E) binding disruption; shares compounds with Tn7 DDE FP; TRITC-Tn7 probe displacement, fluorescence polarization; inhibition, % at 8.3 µM; 460 compounds, 3% hits; AID 720633;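 active = inhibition above the cutoff, the mean of compounds lying between the control bounds plus 3 SD of those compounds, cut at about 17% in these data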;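 note: 0% = median of compound sample wells and 100% = excess unlabeled Aha-Tn7 peptide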
The depositor's hits bear a star; nt = no result given.

SMILES | H9c2 protect | MT1-MMP act inh | Tn7 DDE FP | DAGLB inhibitor | TAG inh | DDE Tn6 FP inh | Tn7 DDE conf | DDE Tn7 FP ctr
COC(=O)[C@]12C[C@H](CC(=O)NCc3ccc(C)o3)C(=O)N(Cc3cccc4ccccc34)C1=C[C@H](C1CCCC1)O[C@@H]2C | nt | nt | 8 | nt | nt | -5 | nt | nt
CCOC(=O)CNC(=O)N(C)[C@H]1C[C@H]2c3[nH]c4c(-c5cccc(C)c5)cccc4c3CCN2C(=O)[C@H]1[C@H](C)O | nt | nt | 0 | nt | nt | -2 | nt | nt
Cc1cc(C)cc(CC(=O)N2CCC2(C)C(=O)NS(=O)(=O)c2cccc(F)c2)c1 (centres undefined) | -2 | 1 | -2 | nt | -1 | 1 | nt | nt
C#CCNC(=O)C[C@@H]1C(=O)N(CCc2ccc(Cl)cc2)/C2=C/CCCCC[C@@]21C(=O)OCC | nt | nt | 3 | nt | nt | 3 | nt | nt
COc1ccccc1CNC(=O)C[C@H]1CC[C@H]2[C@H](COc3ccc(NS(=O)(=O)c4ccc(C)cc4)cc3C(=O)N2C)O1 | nt | nt | 0 | nt | nt | 7 | nt | nt
COc1ccc(CC(NC(C)=O)C(=O)NC2CCN(c3c(Cc4ccccc4)c(C)nc4ncnn34)CC2)c(OC)c1 (centres undefined) | 3 | 0 | 14* | -6 | 5 | -3 | 9 | 6
O=C(Cc1ccccc1)NNC1=NS(=O)(=O)c2ccccc21 | -3 | -6 | 14* | 2 | 12 | -2 | -4 | -9
CSc1ccccc1NC(=O)COC(=O)c1cnc(C)cn1 | 13 | 1 | 14* | 0 | -13 | -2 | -1 | -6
Cc1ccc(NC(=S)NCc2ccc(Cl)cc2)c(OC(F)F)c1 | -3 | 1 | 14* | -4 | -24 | 7 | 11 | 0
CC1CN(C(=O)c2ccccc2)OC(c2ccc3c(c2)OCO3)O1 (centres undefined) | 3 | -1 | 15* | -4 | nt | 6 | -3 | -1
COc1cccc(-c2nnc3sc(-c4cccs4)nn23)c1 | 8 | -3 | 0 | -9 | 2 | 2 | nt | nt
c1ccc(Cn2ncc3c(N4CCN(c5ccccc5)CC4)ncnc32)cc1 | -5 | -2 | -1 | nt | -23 | 0 | nt | nt
C=CCOc1ccc2c(c1)CCC1C2CCC2(C)C(O)C(O)CC12 (centres undefined) | -7 | 5 | 14* | 1 | -13 | 3 | 3 | -1
COc1ccc(N=Nc2nc3ccc(Br)cc3n2C)cc1 | -37 | -205 | 55* | -23 | -18 | 6 | 2 | 0
O=C1C=C(NNC(=O)c2cccnc2)CC(c2ccco2)C1 (centres undefined) | 10 | -7 | 16* | -2 | -21 | -8 | -1 | -14
Cc1ccc(Cn2ccsc2=NC(=O)CCl)cc1 | -13 | -22 | -2 | -2 | 65 | 0 | nt | nt
Cc1cc(C)n(-c2nc3ccccc3c(=O)n2OCC(=O)Nc2c(C)cccc2C)n1 | 10 | 9 | 16* | -4 | -5 | 2 | -15 | -12
O=C(NC(c1ccc(Cl)cc1)c1ccccn1)C1CCN(CCOc2ccc(Cl)cc2Cl)CC1 (centres undefined) | -32 | 1 | 0 | nt | -15 | -4 | nt | nt
COCCCn1cc(CN2CC(N3CCN(CCO)CC3)CS2(=O)=O)nn1 (centres undefined) | nt | 1 | -5 | nt | nt | -8 | nt | nt
COc1ccc(CC(=O)NCc2n[nH]c(=S)n2-c2ccccc2OC)cc1 | -2 | 1 | 15* | 0 | -7 | 2 | -4 | -16
COc1ccc(NC(=O)C[C@H]2C(=O)N(c3ccc(OC)cc3)C[C@@H]2c2ccc(Br)cc2)cc1 | -8 | 3 | 6 | 0 | -5 | 0 | nt | nt
CCCCOCCCNC(=O)C[C@@H]1C(=O)N(Cc2ccc(OC)cc2)C2=CCN(C(=O)OC(C)(C)C)C[C@]21C(=O)OCC | nt | nt | 8 | nt | nt | -4 | nt | nt
COC(=O)[C@]1(C)N[C@H](c2ccc(-c3ccc(OC)cc3)cc2)[C@@H]2C(=O)N(C)C(=O)[C@@H]21 | -2 | 4 | 4 | -1 | -3 | 2 | nt | nt
